Source: ChEMBL document CHEMBL1124774, “Synthesis and biological activity of some derivatives of rifamycin P” (1990)
≈ marks a conversion by molar mass, not a printed value.

Columns and labels:
[1] = tested on: Escherichia coli; test: In vitro antibacterial activity of compound against Escherichia coli SKF 12140; assay type: functional
[2] = tested on: Klebsiella pneumoniae; test: In vitro antibacterial activity of compound against Klebsiella pneumoniae ISM; assay type: functional
[3] = tested on: Mycobacterium scrofulaceum; test: In vitro activity of compound against slowly growing Mycobacterium scrofulaceum 1292; assay type: functional
Outline: (§1)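 Medium was Middlebrook 7H10 agar with 2% glycerol and 10% OADC. Organisms from Loevenstein-Jensen slants were grown in 7H9 broth with 0.5% Tween and 10% OADC, adjusted to McFarland no. 1, and spotted with a multipoint inoculator. Sealed plates were incubated at 22, 30 or 37 °C for 4-20 days depending on strain.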

[4] = tested on: Mycobacterium scrofulaceum; test: In vitro activity of compound against slowly growing Mycobacterium scrofulaceum 1293; assay type: functional; outline: as §1
[5] = tested on: Mycobacterium scrofulaceum; test: In vitro activity of compound against slowly growing Mycobacterium scrofulaceum 1297; assay type: functional; outline: as §1
[6] = tested on: Mycobacterium scrofulaceum; test: In vitro activity of compound against slowly growing Mycobacterium scrofulaceum 1301; assay type: functional; outline: as §1
[7] = tested on: Mycobacterium xenopi; test: In vitro activity compound against slowly growing Mycobacterium xenopi 1446; assay type: functional; outline: as §1
[8] = tested on: Mycobacterium xenopi; test: In vitro activity of compound against slowly growing Mycobacterium xenopi 554; assay type: functional; outline: as §1
[9] = tested on: Mycobacterium xenopi; test: In vitro activity of compound against slowl growingy Mycobacterium xenopi 555; assay type: functional; outline: as §1
[10] = tested on: Mycolicibacterium phlei; test: In vitro activity of compound against rapidly growing Mycobacterium phlei 141; assay type: functional; outline: as §1
[11] = tested on: Mycolicibacterium phlei; test: In vitro activity of compound against rapidly growing Mycobacterium phlei 1283; assay type: functional; outline: as §1
[12] = tested on: Mycolicibacterium phlei; test: In vitro activity of compound against rapidly growing Mycobacterium phlei 1289; assay type: functional; outline: as §1
[13] = tested on: Mycobacterium kansasii; test: In vitro activity compound against slowly growing Mycobacterium kansasii 1298; assay type: functional; outline: as §1
[14] = tested on: Mycobacterium kansasii; test: In vitro activity of compound against slowly growing Mycobacterium kansasii 1299; assay type: functional; outline: as §1
[15] = tested on: Mycobacterium marinum; test: In vitro activity of compound against slowly growing Mycobacterium marinum 1388; assay type: functional; outline: as §1
[16] = tested on: Mycobacterium marinum; test: In vitro activity of compound against slowly growing Mycobacterium marinum 1390; assay type: functional; outline: as §1
[17] = tested on: Mycobacterium marinum; test: In vitro activity of compound against slowly growing Mycobacterium marinum 1391; assay type: functional; outline: as §1
[18] = tested on: Mycolicibacterium fortuitum; test: In vitro activity of compound against rapidly growing Mycobacterium fortuitum 114; assay type: functional; outline: as §1
[19] = tested on: Mycolicibacterium fortuitum; test: In vitro activity of compound against rapidly growing Mycobacterium fortuitum 1285; assay type: functional; outline: as §1
[20] = tested on: Mycolicibacterium fortuitum; test: In vitro activity of compound against rapidly growing Mycobacterium fortuitum 1287; assay type: functional; outline: as §1
[21] = tested on: Mycolicibacterium fortuitum; test: In vitro activity compound against rapidly growing Mycobacterium fortuitum 1302; assay type: functional; outline: as §1
[22] = tested on: Mycolicibacterium fortuitum; test: In vitro activity of compound against rapidly growing Mycobacterium fortuitum 646; assay type: functional; outline: as §1
[23] = tested on: Mycolicibacterium fortuitum; test: In vitro activity of compound against rapidly growing Mycobacterium fortuitum 726; assay type: functional; outline: as §1
[24] = tested on: Mycobacterium gordonae; test: In vitro activity of compound against slowly growing Mycobacterium gordonae 1294; assay type: functional; outline: as §1
[25] = tested on: Mycobacterium gordonae; test: In vitro activity of compound against slowly growing Mycobacterium gordonae 1441; assay type: functional; outline: as §1
[26] = tested on: Mycobacterium kansasii; test: In vitro activity compound against slowly growing Mycobacterium kansasii 1291; assay type: functional; outline: as §1
[27] = tested on: Mycolicibacterium flavescens; test: In vitro activity of compound against rapidly growing Mycobacterium flavescens 1284; assay type: functional; outline: as §1
[28] = tested on: Mycolicibacterium flavescens; test: In vitro activity of compound against rapidly growing Mycobacterium flavescens 1286; assay type: functional; outline: as §1
[29] = tested on: Mycobacterium marinum; test: In vitro activity of compound against slowly growing Mycobacterium marinum 1392 h; assay type: functional; outline: as §1
[30] = tested on: Mycobacterium marinum; test: In vitro activity of compound against slowly growing Mycobacterium marinum 1393; assay type: functional; outline: as §1
[31] = tested on: Mycobacterium marinum; test: In vitro activity of compound against slowly growing Mycobacterium marinum 1394; assay type: functional; outline: as §1
[32] = tested on: Mycobacterium marinum; test: In vitro activity of compound against slowly growing Mycobacterium marinum 1447; assay type: functional; outline: as §1
[33] = tested on: Mycobacterium tuberculosis; test: In vitro antibacterial activity of compound against Mycobacterium tuberculosis H37Rv ATCC 9660; assay type: functional
[34] = tested on: Mycobacterium avium; test: 50% inhibition of the 20 Mycobacterium (MAC) avium complex clinical isolates; assay type: functional
Outline: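 Agar-dilution MICs, 2-fold dilutions over 128-0.0001 μg/mL, on Middlebrook 7H10 agar with 2% glycerol and 10% OADC. Organisms from Loevenstein-Jensen slants were grown in 7H9 broth with 0.5% Tween and 10% OADC, adjusted to McFarland no. 1, and spotted with a multipoint inoculator. Plates were sealed and incubated at 22, 30 or 37 °C for 4-20 days depending on strain.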

[35] = tested on: Neisseria gonorrhoeae; test: In vitro antibacterial activity of compound against Neisseria gonorrhoeae ISM 68/126; assay type: functional
[36] = tested on: Pseudomonas aeruginosa; test: In vitro antibacterial activity of compound against Pseudomonas aeruginosa ATCC 10145; assay type: functional
Outline: (§2)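 Twofold microdilution MIC in Iso-Sensitest broth over 128-0.0001 µg/mL. Inoculum was 10^4 cfu/mL, with incubation at 37 °C for 18-24 h.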

[37] = tested on: Proteus vulgaris; test: In vitro antibacterial activity of compound against Proteus vulgaris X19H ATCC 881; assay type: functional
[38] = tested on: Staphylococcus aureus; test: Activity in the murine model (OS route) of Staphylococcus aureus tour septicemia; assay type: functional
Outline: (§3)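 Male and female CD1 mice (18-22 g) were infected ip with S. aureus Tour. The challenge was set so untreated mice died within 48 h. Groups were five mice, dosed once daily for 3 days starting immediately after infection. ED50 was calculated on day 10 from the percentage surviving at each dose.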

[39] = tested on: Staphylococcus aureus; test: Activity in the murine model (subcutaneous route) of Staphylococcus aureus tour septicemia; assay type: functional; conditions: sc; outline: as §3
[40] = tested on: Staphylococcus epidermidis; test: In vitro antibacterial activity of compound against Staphylococcus epidermidis ATCC 12228; assay type: functional; outline: as §2
[41] = tested on: Streptococcus pyogenes; test: Inhibitory concentration of compound against Streptococcus pyogenus septicemia in the mouse, administarted in OS route; assay type: functional
Outline: (§4)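 Male and female CD1 mice (18-22 g) were infected ip with S. pyogenes C203, with the challenge set so untreated mice died within 48 h. Groups of five received a single treatment immediately after infection. ED50 was calculated from the percentage surviving at each dose on day 10.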

[42] = tested on: Streptococcus pyogenes; test: Inhibitory concentration of compound against Streptococcus pyogenus septicemia in the mouse, administarted in subcutaneous route; assay type: functional; conditions: sc; outline: as §4
[43] = tested on: Streptococcus pyogenes; test: Minimum inhibitory concentration of compound against Streptococcus pyogenus septicemia in the mouse; assay type: functional
[44] = tested on: Streptococcus pyogenes; test: In vitro antibacterial activity of compound against Streptococcus pyogenes C 203 SKF 13400; assay type: functional
Outline: (§5)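 Streptococcal MICs were run by twofold microdilution in Todd-Hewitt broth over 128-0.0001 µg/mL. Inoculum was 10^4 cfu/mL, with incubation at 37 °C for 18-24 h.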

[45] = tested on: Staphylococcus aureus; test: In vitro antibacterial activity of compound against Staphylococcus aureus Tour L 165; assay type: functional; outline: as §2
[46] = tested on: Streptococcus pneumoniae; test: In vitro antibacterial activity of compound against Streptococcus pneumoniae UC 41; assay type: functional; outline: as §5
[47] = tested on: Enterococcus faecalis; test: In vitro antibacterial activity of compound against Streptococcus faecalis ATCC 7080.; assay type: functional; outline: as §2
[48] = tested on: Mycolicibacterium fortuitum; test: In vitro activity of compound against rapidly growing Mycobacterium fortuitum 645; assay type: functional; outline: as §1
[49] = tested on: Haemophilus influenzae; test: In vitro antibacterial activity of compound against Haemophilus influenzae ATCC 19418; assay type: functional
[50] = tested on: Mycobacterium xenopi; test: In vitro activity of compound against slowly growing Mycobacterium xenopi 556; assay type: functional; outline: as §1
[51] = tested on: Mycobacteroides chelonae; test: In vitro activity of compound against rapidly growing Mycobacterium chelonae 1443

CO[C@H]1/C=C/O[C@@]2(C)Oc3c(C)c(O)c4c(O)c(c(/C=N/N5CCN(C)CC5)c(O)c4c3C2=O)NC(=O)/C(C)=C\C=C\[C@H](C)[C@H](O)[C@@H](C)[C@@H](O)[C@@H](C)[C@H](OC(C)=O)[C@@H]1C [RIFAMPIN]
MIC [1]: 8 µg/mL (≈ 9.72 µM)
MIC [2]: 16 µg/mL (≈ 19.4 µM)
MIC [3]: 0.063 µg/mL (≈ 0.0766 µM)
MIC [4]: 0.063 µg/mL (≈ 0.0766 µM)
MIC [5]: 0.125 µg/mL (≈ 0.152 µM)
MIC [6]: 8 µg/mL (≈ 9.72 µM)
MIC [7]: 1 µg/mL (≈ 1.22 µM)
MIC [8]: 1 µg/mL (≈ 1.22 µM)
MIC [9]: 1 µg/mL (≈ 1.22 µM)
MIC [10]: 0.032 µg/mL (≈ 0.0389 µM)
MIC [11]: 0.25 µg/mL (≈ 0.304 µM)
MIC [12]: 8 µg/mL (≈ 9.72 µM)
MIC [13]: 0.125 µg/mL (≈ 0.152 µM)
MIC [14]: 8 µg/mL (≈ 9.72 µM)
MIC [15]: 1 µg/mL (≈ 1.22 µM)
MIC [16]: 2 µg/mL (≈ 2.43 µM)
MIC [17]: 0.5 µg/mL (≈ 0.608 µM)
MIC [18]: 128 µg/mL (≈ 156 µM)
MIC [19]: 4 µg/mL (≈ 4.86 µM)
MIC [20]: 2 µg/mL (≈ 2.43 µM)
MIC [21]: 1 µg/mL (≈ 1.22 µM)
MIC [22]: 128 µg/mL (≈ 156 µM)
MIC [23]: 32 µg/mL (≈ 38.9 µM)
MIC [24]: 0.5 µg/mL (≈ 0.608 µM)
MIC [25]: 4 µg/mL (≈ 4.86 µM)
MIC [26]: 16 µg/mL (≈ 19.4 µM)
MIC [27]: 128 µg/mL (≈ 156 µM)
MIC [28]: 0.25 µg/mL (≈ 0.304 µM)
MIC [29]: 0.5 µg/mL (≈ 0.608 µM)
MIC [30]: 0.5 µg/mL (≈ 0.608 µM)
MIC [31]: 0.5 µg/mL (≈ 0.608 µM)
MIC [32]: 1 µg/mL (≈ 1.22 µM)
MIC [33]: 0.25 µg/mL (≈ 0.304 µM)
MIC50 [34]: 16 µg/mL (≈ 19.4 µM)
MIC [35]: 0.125 µg/mL (≈ 0.152 µM)
MIC [36]: 8 µg/mL (≈ 9.72 µM)
MIC [37]: 8 µg/mL (≈ 9.72 µM)
ED50 [38]: 0.28 mg/kg
ED50 [39]: 0.09 mg/kg
MIC [40]: 0.008 µg/mL (≈ 0.00972 µM)
ED50 [41]: 0.47 mg/kg
ED50 [42]: 0.35 mg/kg
MIC [43]: 0.063 µg/mL (≈ 0.0766 µM)
MIC [44]: 0.063 µg/mL (≈ 0.0766 µM)
MIC [45]: 0.016 µg/mL (≈ 0.0194 µM)
MIC [46]: 0.063 µg/mL (≈ 0.0766 µM)
MIC [47]: 1 µg/mL (≈ 1.22 µM)
MIC [48]: 4 µg/mL (≈ 4.86 µM)
MIC [49]: 0.125 µg/mL (≈ 0.152 µM)
MIC [50]: 1 µg/mL (≈ 1.22 µM)
MIC [51]: > 128 µg/mL

COC1/C=C/OC2(C)Oc3c(C)c(O)c4c(O)c(c5sc(N6CCN(C)CC6)nc5c4c3C2=O)NC(=O)/C(C)=C\C=C\C(C)C(O)C(C)C(O)C(C)C(O)C1C (centres undefined)
MIC [1]: 8 µg/mL (≈ 10.1 µM)
MIC [2]: 16 µg/mL (≈ 20.1 µM)
MIC [33]: 1 µg/mL (≈ 1.26 µM)
MIC [35]: 1 µg/mL (≈ 1.26 µM)
MIC [36]: 16 µg/mL (≈ 20.1 µM)
MIC [37]: 8 µg/mL (≈ 10.1 µM)
ED50 [39]: 10 mg/kg
MIC [40]: 0.125 µg/mL (≈ 0.157 µM)
MIC [44]: 0.063 µg/mL (≈ 0.0792 µM)
MIC [45]: 0.008 µg/mL (≈ 0.0101 µM)
MIC [46]: 0.063 µg/mL (≈ 0.0792 µM)
MIC [47]: 1 µg/mL (≈ 1.26 µM)
MIC [49]: 0.125 µg/mL (≈ 0.157 µM)
